# The source made the active and inactive calls. The calls are words filed in the database; no cut-off is given here.
# Assays:
# [1] = system: Mus musculus; experiment: Antiinflammatory activity against TPA-induced ear edema in BALB/c mouse assessed as decrease in weight of ear punches at 5 mg administered topically for 15 mins prior to TPA challenge and measured after 48 hrs relative to control; type: functional; set-up: scale not given: the % may be the effect or the level left
# [2] = system: Mus musculus; experiment: Antiinflammatory activity against TPA-induced ear edema in BALB/c mouse assessed as decrease in Akt phosphorylation in edema administered topically for 15 mins prior to TPA challenge by immunohistochemical method; type: functional, organism-based
# [3] = system: Mus musculus; experiment: Antiinflammatory activity against TPA-induced ear edema in BALB/c mouse assessed as decrease in ear punches at 50 mM administered topically for 15 mins prior to TPA challenge and measured after 6 hrs relative to control; type: functional; set-up: scale not given: the % may be the effect or the level left
# In short: (§1)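 Female BALB/c mice, 4–5 weeks old, n = 3 per group. Both ears received 30 μL of test solution in DMSO:methylene chloride (20:80) at 50, 100, 150 or 200 mM. Topical TPA (30 μL, 25 μg mL⁻¹) followed 15 min later. Mice were killed at 6 h, and two 6 mm punches per animal were weighed. Controls had vehicle then acetone. Mean ± SD of six experiments in triplicate.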
# [4] = system: Mus musculus; experiment: Antiinflammatory activity against TPA-induced ear edema in BALB/c mouse assessed as weight of ear punches at 200 mM, ip administered 15 mins prior to TPA challenge and measured after 12 hrs (reference value: 12.4 +/- 0.1 mg); type: functional
# [5] = system: Mus musculus; experiment: Antiinflammatory activity against TPA-induced ear edema in BALB/c mouse assessed as weight of ear punches at 200 mM, ip administered 15 mins prior to TPA challenge and measured after 24 hrs (reference value: 12.1 +/- 0.2 mg); type: functional
# [6] = system: Mus musculus; experiment: Antiinflammatory activity against TPA-induced ear edema in BALB/c mouse assessed as decrease in ear punches administered topically for 15 mins prior to TPA challenge and measured after 6 hrs; type: functional, organism-based; in short: as §1
# [7] = system: Mus musculus; experiment: Antiinflammatory activity against TPA-induced ear edema in BALB/c mouse assessed as decrease in p38 phosphorylation in edema administered topically for 15 mins prior to TPA challenge by immunohistochemical method; type: functional, organism-based
# [8] = system: Mus musculus; experiment: Antiinflammatory activity against TPA-induced ear edema in BALB/c mouse assessed as weight of ear punches at 200 mM, ip administered 15 mins prior to TPA challenge and measured after 6 hrs (reference value: 12.5 +/- 0.3 mg); type: functional
# [9] = system: Mus musculus; experiment: Antiinflammatory activity against TPA-induced ear edema in BALB/c mouse assessed as decrease in ear punches at 100 mM administered topically for 15 mins prior to TPA challenge and measured after 6 hrs relative to control; type: functional; set-up: scale not given: the % may be the effect or the level left; in short: as §1
# [10] = system: Mus musculus; experiment: Antiinflammatory activity against TPA-induced ear edema in BALB/c mouse assessed as weight of ear punches at 200 mM, po administered 15 mins prior to TPA challenge and measured after 12 hrs (reference value: 12.4 +/- 0.1 mg); type: functional
# [11] = system: Mus musculus; experiment: Antiinflammatory activity against TPA-induced ear edema in BALB/c mouse assessed as weight of ear punches at 200 mM, ip administered 15 mins prior to TPA challenge and measured after 3 hrs (reference value: 8.3 +/- 0.1 mg); type: functional
# [12] = system: Mus musculus; experiment: Antiinflammatory activity against TPA-induced ear edema in BALB/c mouse assessed as weight of ear punches at 200 mM administered topically for 15 mins prior to TPA challenge and measured after 48 hrs (reference value: 11.4 +/- 0.3 mg); type: functional
# [13] = system: Mus musculus; experiment: Antiinflammatory activity against TPA-induced ear edema in BALB/c mouse assessed as decrease in weight of ear punches at 5 mg administered topically for 15 mins prior to TPA challenge and measured after 6 hrs relative to control; type: functional; set-up: scale not given: the % may be the effect or the level left
# [14] = system: Mus musculus; experiment: Antiinflammatory activity against TPA-induced ear edema in BALB/c mouse assessed as weight of ear punches at 200 mM administered topically for 15 mins prior to TPA challenge and measured after 24 hrs (reference value: 12.1 +/- 0.2 mg); type: functional
# [15] = system: Mus musculus; experiment: Antiinflammatory activity against TPA-induced ear edema in BALB/c mouse assessed as decrease in weight of ear punches at 200 mM, po administered 15 mins prior to TPA challenge and measured after 24 hrs relative to control; type: functional; set-up: scale not given: the % may be the effect or the level left
# [16] = system: Mus musculus; experiment: Antiinflammatory activity against TPA-induced ear edema in BALB/c mouse assessed as weight of ear punches at 200 mM, po administered 15 mins prior to TPA challenge and measured after 6 hrs (reference value: 12.5 +/- 0.3 mg); type: functional
# [17] = system: Mus musculus; experiment: Antiinflammatory activity against TPA-induced ear edema in BALB/c mouse assessed as decrease in COX2 expression in edema administered topically for 15 mins prior to TPA challenge by immunohistochemical method; type: functional, organism-based
# [18] = system: Mus musculus; experiment: Antiinflammatory activity against TPA-induced ear edema in BALB/c mouse assessed as decrease in IkappaBalpha phosphorylation in edema administered topically for 15 mins prior to TPA challenge by immunohistochemical method; type: functional, organism-based
# [19] = system: Mus musculus; experiment: Antiinflammatory activity against TPA-induced ear edema in BALB/c mouse assessed as decrease in p65 phosphorylation in edema administered topically for 15 mins prior to TPA challenge by immunohistochemical method; type: functional, organism-based
# [20] = system: Mus musculus; experiment: Antiinflammatory activity against TPA-induced ear edema in BALB/c mouse assessed as decrease in leucocyte infiltration in edema administered topically for 15 mins prior to TPA challenge and measured after 6 hrs by hematoxylin/eosin staining-based microscopic method; type: functional, organism-based
# In short: (§2)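 Female BALB/c mice were pretreated topically at 50–200 mM, then given TPA. Ears were taken at 6 h, fixed in 4% PFA, decalcified in EDTA, paraffin-embedded and sectioned at 4 μm for H&E. Epidermal hyperplasia and dermal leukocyte infiltration were scored in at least five regions at 200×. ANOVA with Dunnett's test.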
# [21] = system: Mus musculus; experiment: Antiinflammatory activity against TPA-induced ear edema in BALB/c mouse assessed as decrease in ERK1/2 phosphorylation in edema administered topically for 15 mins prior to TPA challenge by immunohistochemical method; type: functional, organism-based
# [22] = system: Mus musculus; experiment: Antiinflammatory activity against TPA-induced ear edema in BALB/c mouse assessed as weight of ear punches at 200 mM, po administered 15 mins prior to TPA challenge and measured after 3 hrs (reference value: 8.3 +/- 0.1 mg); type: functional
# [23] = system: Mus musculus; experiment: Antiinflammatory activity against TPA-induced ear edema in BALB/c mouse assessed as decrease in ear punches at 200 mM administered topically for 15 mins prior to TPA challenge and measured after 6 hrs relative to control; type: functional; set-up: scale not given: the % may be the effect or the level left; in short: as §1
# [24] = system: Mus musculus; experiment: Antiinflammatory activity against TPA-induced ear edema in BALB/c mouse assessed as weight of ear punches at 200 mM, ip administered 15 mins prior to TPA challenge and measured after 48 hrs (reference value: 11.4 +/- 0.3 mg); type: functional
# [25] = system: Mus musculus; experiment: Antiinflammatory activity against TPA-induced ear edema in BALB/c mouse assessed as weight of ear punches at 200 mM administered topically for 15 mins prior to TPA challenge and measured after 3 hrs (reference value: 8.3 +/- 0.1 mg); type: functional
# [26] = system: Mus musculus; experiment: Antiinflammatory activity against TPA-induced ear edema in BALB/c mouse assessed as decrease in weight of ear punches at 5 mg administered topically for 15 mins prior to TPA challenge and measured after 24 hrs relative to control; type: functional; set-up: scale not given: the % may be the effect or the level left
# [27] = system: Mus musculus; experiment: Antiinflammatory activity against TPA-induced ear edema in BALB/c mouse assessed as decrease in PI3K p85 expression in edema at 50 to 200 mM administered topically for 15 mins prior to TPA challenge by immunohistochemical method; type: functional, organism-based
# [28] = system: Mus musculus; experiment: Antiinflammatory activity against TPA-induced ear edema in BALB/c mouse assessed as decrease in weight of ear punches at 5 mg administered topically for 15 mins prior to TPA challenge and measured after 12 hrs relative to control; type: functional; set-up: scale not given: the % may be the effect or the level left
# [29] = system: Mus musculus; experiment: Antiinflammatory activity against TPA-induced ear edema in BALB/c mouse assessed as decrease in weight of ear punches at 200 mM, po administered 15 mins prior to TPA challenge and measured after 48 hrs relative to control; type: functional; set-up: scale not given: the % may be the effect or the level left
# [30] = system: Mus musculus; experiment: Antiinflammatory activity against TPA-induced ear edema in BALB/c mouse assessed as decrease in iNOS expression in edema administered topically for 15 mins prior to TPA challenge by immunohistochemical method; type: functional, organism-based
# [31] = system: Mus musculus; experiment: Antiinflammatory activity against TPA-induced ear edema in BALB/c mouse assessed as decrease in weight of ear punches at 5 mg administered topically for 15 mins prior to TPA challenge and measured after 3 hrs relative to control; type: functional; set-up: scale not given: the % may be the effect or the level left
# [32] = system: Mus musculus; experiment: Antiinflammatory activity against TPA-induced ear edema in BALB/c mouse assessed as decrease in 18F-FDG uptake in ears administered topically for 15 mins prior to TPA challenge and measured after 24 hrs by microPET-CT imaging method; type: functional, organism-based
# In short: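 CT-guided regions of interest were drawn over the ears, and uptake was expressed as SUVmax and SUVmean. Dosing was 200 mM in DMSO:methylene chloride (20:80) on the ears before topical TPA.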
# [33] = system: Mus musculus; experiment: Antiinflammatory activity against TPA-induced ear edema in BALB/c mouse assessed as decrease in PI3K p85 phosphorylation in edema administered topically for 15 mins prior to TPA challenge by immunohistochemical method; type: functional, organism-based
# [34] = system: Mus musculus; experiment: Antiinflammatory activity against TPA-induced ear edema in BALB/c mouse assessed as decrease in ear punches at 150 mM administered topically for 15 mins prior to TPA challenge and measured after 6 hrs relative to control; type: functional; set-up: scale not given: the % may be the effect or the level left; in short: as §1
# [35] = system: Mus musculus; experiment: Antiinflammatory activity against TPA-induced ear edema in BALB/c mouse assessed as decrease in epidermal hyperplasia in edema administered topically for 15 mins prior to TPA challenge and measured after 6 hrs by hematoxylin/eosin staining-based microscopic method; type: functional, organism-based; in short: as §2
# [36] = system: Mus musculus; experiment: Antiinflammatory activity against TPA-induced ear edema in BALB/c mouse assessed as weight of ear punches at 200 mM administered topically for 15 mins prior to TPA challenge and measured after 12 hrs (reference value: 12.4 +/- 0.1 mg); type: functional
# [37] = system: Mus musculus; experiment: Antiinflammatory activity against TPA-induced ear edema in BALB/c mouse assessed as decrease in Akt expression in edema at 50 to 200 mM administered topically for 15 mins prior to TPA challenge by immunohistochemical method; type: functional, organism-based
# [38] = system: Mus musculus; experiment: Antiinflammatory activity against TPA-induced ear edema in BALB/c mouse assessed as decrease in IkappaBalpha degradation in edema administered topically for 15 mins prior to TPA challenge by immunohistochemical method; type: functional, organism-based
structure (smiles),measurement,setting,value
CC1(C)[C@@H](O[C@H]2O[C@H](C(=O)O)[C@@H](O)[C@H](O)[C@H]2O[C@@H]2O[C@H](C(=O)O)[C@@H](O)[C@H](O)[C@H]2O)CC[C@]2(C)[C@H]3C(=O)C=C4[C@@H]5C[C@@](C)(C(=O)O)CC[C@]5(C)CC[C@@]4(C)[C@]3(C)CC[C@@H]12 [GLYCYRRHIZIN],Activity,[1],88.7%
same,Activity,[2],Dose-dependent effect
same,Activity,[3],31.5%
same,Activity,[4],14.1 mg
same,Activity,[5],13.5 mg
same,Activity,[6],Dose-dependent effect
same,Activity,[7],Dose-dependent effect
same,Activity,[8],14.6 mg
same,Activity,[9],60.3%
same,Activity,[10],12.1 mg
same,Activity,[11],7.8 mg
same,Activity,[12],5.9 mg
same,Activity,[13],87.7%
same,Activity,[14],5.9 mg
same,Activity,[15],66.7%
same,Activity,[16],12.3 mg
same,Activity,[17],Dose-dependent effect
same,Activity,[18],Dose-dependent effect
same,Activity,[19],Dose-dependent effect
same,Activity,[20],Dose-dependent effect
same,Activity,[21],Dose-dependent effect
same,Activity,[22],8 mg
same,Activity,[23],87.7%
same,Activity,[24],13.1 mg
same,Activity,[25],5.6 mg
same,Activity,[26],89.9%
same,Activity,[27],Active
same,Activity,[28],87.5%
same,Activity,[29],64.5%
same,Activity,[30],Dose-dependent effect
same,Activity,[31],87.1%
same,Activity,[32],Active
same,Activity,[33],Dose-dependent effect
same,Activity,[34],63%
same,Activity,[35],Dose-dependent effect
same,Activity,[36],6.1 mg
same,Activity,[37],Active
same,Activity,[38],Dose-dependent effect

# Source: ChEMBL document CHEMBL4257551, “Glycyrrhizic acid from licorice down-regulates inflammatory responses via blocking MAPK and PI3K/Akt-dependent NF-κB signalling pathways in TPA-induced skin inflammation” (2018)
